STAT3 blocker: STAT3 signaling inhibition; inhibition, % at 5.5 µM; U3A cells, IL-6 STAT3-luciferase reporter, luminescence; host cell line lacks STAT1; actives 0.89% (n = 190,000); AID 862;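 active = inhibition above the mean inhibition across all screened compounds plus 3 SD, cut at about 44% in these data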;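 note: 0% = DMSO only wells and 100% = 100 µM nifuroxazide control wells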
zVAD death inh: L929 zVAD cell death inhibition; L929 zVAD necroptosis rescue, ATP luminescence, 24 h; with zVAD 60 µM; viability rescue, % at 10 µM; actives 0.38% (n = 220,000); AID 1377;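 active = activation, scaled between plate controls, above about 75%, limit read from the data; inactive = activation under that limit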;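 note: 0% = zVAD with DMSO and 100% = DMSO alone without zVAD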
TNF death inh: blocks TNF-alpha induced death of Jurkat FADD-/- cells; actives 0.068% (n = 220,000); Jurkat FADD-/- TNF necroptosis rescue, ATP luminescence, 24 h; 0 = TNF only, 100 = no-TNF cells; activation (protection from cell death), % at 10 µM;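 active = activation, meaning protection from cell death, of at least 50% relative to plate controls; inactive = activation below 50%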;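 note: necroptosis triggered by 40 ng/mL TNF-alpha added together with compound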
STAT1 blocker: reduces IFN-gamma driven STAT1 reporter signal; NIH 3T3 STAT1-luciferase reporter, luminescence; inhibition, % at 5.5 µM; actives 0.35% (n = 200,000); AID 920;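 active = inhibition above a set limit, the mean inhibition across all tested compounds plus 3 SD, cut at about 34% in these data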;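 note: 0% = IFN-gamma with DMSO and 100% = IFN-gamma with 300 µM nifuroxazide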
STAT3 act-1: STAT3 signaling activation; activation (% of control), % at 5.6 µM; actives 0.91% (n = 190,000); AID 871; U3A cells, IL-6 STAT3-luciferase reporter, luminescence; 100% = signal with IL-6 EC80 alone;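 active = activation above the screen-wide mean of compound activation plus 3 SD, cut at about 130% in these data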;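 note: 0% = background luminescence of wells with medium and substrate only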
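Test system: human U3A cells carrying STAT3-luciferase construct; control set: IL-6-only wells as 100% reference; timing: compound pre-incubation 1 h before IL-6, then 6 h stimulation at 37 °C; also added: IL-6 stimulus at 33 ng/mL final; evaluation: % activation versus median of IL-6-stimulated wells; detection: reporter luminescence signal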
STAT3 act-2: STAT3 activation, confirmation assay. U3A STAT3-luciferase reporter, IL-6 potentiation, luminescence; U3A cells lack STAT1; 100 means same as IL-6 alone. shares compounds with STAT3 act-1. actives 64% (n = 1,200). AID 1267. potentiation (% of control), % at 5.7 µM;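 active = percent activation of the STAT3 luciferase reporter above a set limit taken from the earlier primary screen, cut at about 130% in these data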;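 note: 0% = background signal of medium plus substrate and 100% = median of IL-6 with DMSO wells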
NFkB act 2: counter-screen for STAT3 activators: NF-kappaB activation. shares compounds with STAT3 act-1. AID 1309. human cells, NF-kappaB reporter activation. activation (% of control), % at 5.7 µM. actives 11% (n = 1,200); in the data active = activation above about 120%;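 note: reporter induced by TNF-alpha stimulation; 100% = median of stimulated DMSO wells and 0% = no signal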
STAT1 act: activates STAT1, counter-screen to STAT3 activators; shares compounds with STAT3 act-1; NIH 3T3 STAT1-luciferase reporter, IFN-gamma, luminescence; activation (% of control), % at 5.7 µM; actives 13% (n = 1,200); AID 1318;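 active = activation above the solvent-only control well mean plus 3 SD, set per screening run, cut at about 120% in these data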;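 note: 100% = IFN-gamma with DMSO median signal so 100% means no change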
Numbers without * were called inactive; . = no result shown. Sampled rows, rich in hits. Any-hit rate of the full collection: about 2.1%.

SMILES	STAT3 blocker	zVAD death inh	TNF death inh	STAT1 blocker	STAT3 act-1	STAT3 act-2	NFkB act 2	STAT1 act
CSc1nnc2c(n1)c(C)nn2-c1ccc(C)cc1	-55.8	-0.2	-1.7	1.8	148.9*	160.9*	115.7	127.8*
CCC(Sc1nnnn1-c1ccccc1)C(=O)Nc1nc2ccccc2s1 (centres undefined)	-64.1	-0.1	2.6	-0.9	156.9*	155.1*	112.4	113.2
Cc1cnc(NC(=O)c2c(O)c3cccc4c3n(c2=O)CCC4)s1	-71.9	0.7	-4.2	-1.9	165.4*	148.8*	101.5	101.7
CCOC(=O)C1Cc2cc3c(cc2C1=O)CC(C(=O)OCC)C3=O (centres undefined)	4.7	-0.3	-2.2	-8.8	99.4	.	.	.
Cc1nonc1CC(=O)N1CCc2c([nH]c3ccccc23)C1c1ccccc1F (centres undefined)	-50.5	1.6	2.7	-11.0	149.0*	142.5*	104.7	93.2
CC1(C)CC(=O)C(c2c[nH]c3ccccc23)C(=O)C1	-54.9	18.6	-1.3	5.2	152.2*	163.4*	109.4	102.9
Oc1ccccc1CNc1cnc2ccccc2c1	21.4	-0.1	-5.3	-5.9	84.7	.	.	.
COC(=O)c1c(NC(=O)CN2CCN(C(=O)c3ccco3)CC2)c2cc(C)ccc2n1C	-37.4	0.2	-1.8	-3.4	138.5*	141.1*	99.0	97.2
Cc1cccc(NC(=S)NCc2cccs2)c1	4.0	-1.5	-10.6	3.0	101.9	.	.	.
O=C(NC(=S)Nc1ccc(Br)cn1)c1cncc(Br)c1	8.8	0.8	0.0	7.3	98.3	.	.	.
CN=C(Nc1cc(C)nn1CCC#N)c1ccccc1F	-0.7	0.2	-2.7	-6.1	105.5	.	.	.
CC(C(=O)Nc1ccc2c(c1)OCCO2)N(c1ccccc1)S(C)(=O)=O (centres undefined)	.	0.0	1.7	.	.	.	.	.
O=C(CCc1nnc(Cc2ccc3c(c2)OCO3)o1)NCc1nc2ccccc2s1	-48.6	-0.1	0.5	-12.3	148.8*	141.7*	105.0	92.7
CCOc1ccc(-n2c(N)c(-c3nc4ccccc4[nH]3)sc2=S)cc1	17.0	0.1	1.3	1.5	90.0	.	.	.
COc1cccc(-n2c(SCC(=O)O)nnc2-c2cccnc2)c1	3.9	1.6	0.6	-10.0	101.0	.	.	.
CCc1nnc(NS(=O)(=O)c2ccc(N/C=C(\C=O)c3nc4cc(Cl)ccc4o3)cc2)s1	-51.5	17.2	-1.3	-3.4	149.2*	135.0*	102.9	99.2
CC(C)(C)NC(=O)NC(=O)COC(=O)CCCc1c[nH]c2ccccc12	-22.2	2.6	-2.8	4.7	118.7	.	.	.
CCOc1ccc(N2C(=O)CS/C2=C(\C(Cl)=C(Cl)Cl)[N+](=O)[O-])cc1	6.3	-1.9	-3.9	8.2	99.4	.	.	.
COc1ccccc1N1CCN(C(=O)/C=C/c2c(Cl)nc3ccccn23)CC1	3.0	0.0	-0.2	6.0	102.4	.	.	.
CCOC(=O)CC1C(=O)NCCN1C(=O)c1cc2c(=O)n3cccc(C)c3nc2s1 (centres undefined)	-73.4	1.5	-1.3	1.6	164.1*	138.7*	104.8	99.2
Cc1nc2cc(-c3ccc(Cl)cc3)nn2c(NCCN(C)C)c1C	-46.9	14.6	-11.6	-10.3	150.7*	183.2*	116.9	120.5*
CCOC(=O)C1=C(NC(=S)NC(=O)c2ccccc2)c2ccccc2CC1(C)CC (centres undefined)	-14.5	0.4	0.6	8.6	117.2	.	.	.
O=C(Nc1ccccc1)c1cccc(S(=O)(=O)N2CCCCC2)c1	13.7	0.1	0.4	9.3	91.7	.	.	.
CCOC(=O)c1nnsc1NC(=O)Nc1ccc(OC)cc1	12.5	0.2	0.5	1.4	93.4	.	.	.
Cn1cc(C(CC(=O)O)C(=O)O)c2ccccc21 (centres undefined)	-22.2	-0.5	0.8	12.1	126.0	.	.	.
Oc1ccccc1-c1cc(-c2cccc(F)c2)n[nH]1	-50.8	1.5	-5.3	-10.1	145.4*	154.9*	139.7*	110.7

Source: PubChem
